How the values were obtained:
Glutamate NMDA receptor [1] = assay: Tested for the inhibition of [3H]dizocilpine binding to N-methyl-D-aspartate (NMDA) receptor-coupled phencyclidine binding site; type: protein-complex assay
Summary of the method: (§1)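 Rat brain membranes (Sprague–Dawley, whole brain minus cerebellum) in 5 mM Tris-HCl pH 7.4, washed by repeated 20000g spins. Incubation with 2 nM (+)-[3H]-3, 10 μM glutamate and 10 μM glycine for 90 min at 5 °C. Nonspecific binding defined with 10 μM (+)-3. Filtration, then scintillation counting.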

[2] = biological target: T1, Glutamate NMDA receptor (Rattus norvegicus) (UniProt P35439+Q00959+Q00960+Q00961+Q62645+Q8VHN2+Q9R1M7); assay: Tested for the % inactivation of [3H]dizocilpine binding to NMDA receptor at 10 uM); type: protein-complex assay
Summary of the method: (§2)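 Thawed rat brain homogenates pretreated with isothiocyanate for 30 min at 5 °C. Washed three times with buffer containing 100 μM glutamate, 30 μM glycine and 300 μM MgCl2, which removes reversible ligand. Binding of 2 nM (+)-[3H]-3 then measured as in the reversible assay. % inactivation is versus similarly washed untreated controls. Triplicates, mean ± SEM of ≥2 experiments.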

[3] = biological target: GABA-A receptor; anion channel; assay: In vitro inhibition of [3H]flunitrazepam displacement from GABA-A receptor; type: protein-complex assay, Rattus norvegicus
Summary of the method: (§3)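 Reversible and wash-resistant displacement assays used published protocols, with extra washes added to remove unreacted compound. Final radioligand levels were [3H]flunitrazepam 1 nM, (+)-[3H]pentazocine 3 nM, [3H]FOXY 2 nM, [3H]QNB 0.5 nM and [3H]mazindol 5 nM. Test compound went up to 100 μM. Runs were in triplicate, with at least two experiments. Ki came from Cheng-Prusoff.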

Glutamate NMDA receptor [4] = assay: Tested for in vitro inhibition of the displacement of (+)-[3H]dizocilpine from NMDA receptor; type: protein-complex assay; summary of the method: as §1
Glutamate NMDA receptor [5] = assay: Tested for in vitro inhibition of the displacement of [3H]1-[1-(2-thieny])cyclohexyl] peridine from NMDA receptor; type: protein-complex assay
[6] = biological target: Muscarinic acetylcholine receptor; assay: Tested for in vitro inhibition of the displacement of [3H]quinuclidinyl benzilate muscarinic receptor; type: protein assay
Mu-type opioid receptor = Mu-type opioid receptor (Rattus norvegicus, UniProt P33535); assay: Tested for in vitro inhibition of the displacement of [3H]FOXY from mu opioid receptor; summary of the method: as §3
Mu-type opioid receptor, sequence (P33535 whole entry): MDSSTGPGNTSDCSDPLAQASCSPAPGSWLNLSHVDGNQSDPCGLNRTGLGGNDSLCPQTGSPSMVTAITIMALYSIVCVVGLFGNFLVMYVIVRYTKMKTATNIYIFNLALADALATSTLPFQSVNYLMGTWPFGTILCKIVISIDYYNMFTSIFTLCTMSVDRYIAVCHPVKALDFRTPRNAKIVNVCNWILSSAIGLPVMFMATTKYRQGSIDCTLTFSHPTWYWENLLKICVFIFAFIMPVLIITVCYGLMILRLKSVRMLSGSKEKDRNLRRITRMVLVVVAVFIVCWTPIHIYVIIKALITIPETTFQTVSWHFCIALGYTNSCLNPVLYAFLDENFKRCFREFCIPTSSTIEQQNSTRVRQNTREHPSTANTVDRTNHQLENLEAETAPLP

[7] = biological target: Sigma non-opioid intracellular receptor 1 (Rattus norvegicus, UniProt Q9R0C9); assay: Tested for in vitro inhibition of the displacement of (+)-[3H]pentazocine from sigma opioid receptor; summary of the method: as §3
Sigma non-opioid intracellular receptor 1, sequence (Q9R0C9 whole entry): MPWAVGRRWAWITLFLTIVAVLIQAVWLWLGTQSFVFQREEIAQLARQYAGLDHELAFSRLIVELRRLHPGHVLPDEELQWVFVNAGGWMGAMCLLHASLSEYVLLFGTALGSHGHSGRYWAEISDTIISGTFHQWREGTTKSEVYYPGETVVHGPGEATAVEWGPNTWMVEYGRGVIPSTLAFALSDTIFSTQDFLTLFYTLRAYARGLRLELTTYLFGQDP

[8] = biological target: Sodium-dependent dopamine transporter (Rattus norvegicus) (UniProt P23977); assay: Tested for in vitro inhibition of the displacement of [3H]mazindol from dopamine transporter
Sodium-dependent dopamine transporter (Rattus norvegicus), sequence (P23977 whole entry, looked up): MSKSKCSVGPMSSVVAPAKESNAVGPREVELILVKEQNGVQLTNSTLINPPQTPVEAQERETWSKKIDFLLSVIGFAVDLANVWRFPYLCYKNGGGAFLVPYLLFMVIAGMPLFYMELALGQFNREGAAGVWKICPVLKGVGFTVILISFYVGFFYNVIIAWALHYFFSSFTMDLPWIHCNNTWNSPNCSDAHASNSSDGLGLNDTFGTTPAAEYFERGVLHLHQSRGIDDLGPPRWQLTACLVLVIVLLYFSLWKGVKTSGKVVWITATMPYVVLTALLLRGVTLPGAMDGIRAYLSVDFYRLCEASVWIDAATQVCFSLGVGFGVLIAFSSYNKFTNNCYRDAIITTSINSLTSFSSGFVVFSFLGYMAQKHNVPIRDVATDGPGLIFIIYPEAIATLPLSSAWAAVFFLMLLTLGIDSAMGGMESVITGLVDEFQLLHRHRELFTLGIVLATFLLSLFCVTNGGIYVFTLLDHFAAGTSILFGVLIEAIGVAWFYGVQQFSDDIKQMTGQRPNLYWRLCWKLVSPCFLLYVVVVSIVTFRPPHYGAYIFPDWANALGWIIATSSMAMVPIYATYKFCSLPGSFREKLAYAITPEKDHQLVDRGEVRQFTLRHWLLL

[9] = biological target: T1, Glutamate NMDA receptor (Rattus norvegicus); assay: Tested for % inactivation of the displacement of (+)-[3H]dizocilpine from NMDA receptor by 100 nM; type: protein-complex assay; summary of the method: as §2
[10] = biological target: T1, Glutamate NMDA receptor (Rattus norvegicus); assay: Tested for % inactivation of the displacement of [3H]1-[1-(2-thieny])cyclohexyl] peridine from NMDA receptor by 100 nM; type: protein-complex assay
[11] = biological target: Muscarinic acetylcholine receptor; assay: Tested for in vitro inhibition of the displacement of [3H]QNB from CNS receptor; type: protein assay; summary of the method: as §3

Question: `CC[C@]1(c2cccc(N=C=S)c2)OC[C@H]([C@@H]2CCCCN2)O1` was tested. Which Ki (Glutamate NMDA receptor [1]) did it give?
Answer: 0.094 µM

Question: And the Activity [2]?
Answer: 55%

Question: With `C[C@]12N[C@H](Cc3cc(N=C=S)ccc31)c1ccccc12` as the compound, how does the Ki (Glutamate NMDA receptor [1]) read?
Answer: 0.843 µM

Question: For `S=C=Nc1cccc(C2(N3CCCCC3)CCCCC2)c1`, which Ki (Glutamate NMDA receptor [1]) is on record?
Answer: 0.535 µM

Question: `C[C@]12N[C@H](Cc3ccc(N=C=S)cc31)c1ccccc12` (stereo in doubt; (+)-8a) [listing 1 of 2 here] was tested. Which Ki [3] did it give?
Answer: > 100 µM

Question: And the Ki (Glutamate NMDA receptor [4])?
Answer: 0.037 µM

Question: What about the Ki (Glutamate NMDA receptor [5]) of the same compound?
Answer: 0.132 µM

Question: What about the Ki (Glutamate NMDA receptor [1]) of the same compound?
Answer: 0.037 µM

Question: What about the Ki [6] of the same compound?
Answer: > 100 µM

Question: What about the Ki (Mu-type opioid receptor) of the same compound?
Answer: > 100 µM

Question: And the Ki [7]?
Answer: 4.81 µM

Question: And the Ki [8]?
Answer: 6.95 µM

Question: What does the source list for `C[C@]12N[C@H](Cc3ccc(N=C=S)cc31)c1ccccc12` (stereo in doubt; (+)-8a) [listing 2 of 2 here]?
Answer: Activity [9]: 53%; Activity [10]: 50%; Activity [2]: 56%

Question: `C[C@]12N[C@H](Cc3ccc(N=C=S)cc31)c1ccccc12` (stereo in doubt; (-)-8a) was tested. Which Ki (Glutamate NMDA receptor [1]) did it give?
Answer: 0.838 µM

Question: How did the Ki [3] turn out when `C[C@]12N[C@H](Cc3ccccc31)c1ccccc12` [DIZOCILPINE] was run?
Answer: > 100 µM

Question: And the Ki [11]?
Answer: > 100 µM

Question: And the Ki (Mu-type opioid receptor)?
Answer: > 100 µM

Question: What about the Ki [8] of the same compound?
Answer: 40.9 µM
